From ChEMBL document CHEMBL1135118, “Aromatic farnesyl diphosphate analogues: vinyl triflate-mediated synthesis and preliminary enzymatic evaluation” (Bioorg Med Chem Lett, 2002)

Assays:
Assay type in all cases: protein-complex assay
[1] = system: C/C(=C\COP(=O)(O)OP(=O)(O)O)CCc1ccc(-c2ccccc2)cc1; test: Binding affinity for Farnesyltransferase
Procedure, shortened: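 Continuous fluorimetric farnesylation assay with purified recombinant mammalian FTase and dansyl-GCVLS peptide as cosubstrate. FPP analogue or E,E-FPP supplied as a varied substrate in 52 mM Tris–HCl pH 7.0 with 5.8 mM DTT, MgCl₂, ZnCl₂ and 0.4% n-dodecyl-β-D-maltoside. Reaction started with enzyme; fluorescence (ex 350/em 486 nm) recorded for 300 s at 30 °C. Initial fluorescence rates were converted to velocities for Km.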

[2] = target: T1, Protein farnesyltransferase (Homo sapiens, UniProt P49354+P49356); test: Inhibitory activity against mammalian protein-farnesyltransferase
Procedure, shortened: (§1)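 Inhibition read in the continuous fluorescence assay with recombinant mammalian FTase and dansyl-GCVLS peptide at 30 °C for 300 s (ex 350/em 486 nm). Tris–HCl pH 7.0 buffer held DTT, MgCl₂, ZnCl₂ and 0.4% dodecyl maltoside. E,E-FPP was fixed while analogue amounts varied; farnesylation rate was measured for each.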

[3] = target: T1, Protein farnesyltransferase; test: Inhibitory activity against mammalian protein-Farnesyltransferase at 10 uM
[4] = target: T1, Protein farnesyltransferase; test: Inhibitory activity against mammalian protein-Farnesyltransferase; procedure, shortened: as §1

Protein farnesyltransferase (Homo sapiens) (from UniProt P49354+P49356)
Km [1]: 0.8 µM

C/C(=C\COP(=O)(O)OP(=O)(O)O)COCc1ccc(C(=O)c2ccccc2)cc1
IC50 [2]: 2.3 µM

C/C(=C\COP(=O)(O)OP(=O)(O)O)CCc1ccccc1-c1ccccc1
IC50 [3]: > 10 µM

C/C(=C\COP(=O)(O)OP(=O)(O)O)CCc1ccc2ccccc2c1
IC50 [4]: 5.4 µM
